According to PMC2212458 (The Journal of Experimental Medicine, 1998):

Key:
[1] = test system: gp100-reactive T cells with EL-4 thymoma cells; experiment: Recognition of peptide-pulsed EL-4 at limiting concentrations, IFN-γ ELISA; assay type: cell-based; conditions: human versus mouse epitope
H-2D^b = H-2D^b (Mus musculus, UniProt P01899); experiment: MHC class I stabilization assay on RMA/S cells; assay type: binding
Procedure, shortened: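 RMA/S cells (TAP-deficient, H-2b) preincubated 24 h at room temperature, then pulsed with peptides across a concentration range, with control peptides, at room temperature (25°C). Next, 4 h at 37°C to allow turnover of empty class I. Stained with FITC anti-H-2Db mAb KH95 for 1 h at 4°C and analysed by flow cytometry. Expressed as percentage of maximal stabilization at 100 μM.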

Sequence of H-2D^b (P01899 whole entry, looked up): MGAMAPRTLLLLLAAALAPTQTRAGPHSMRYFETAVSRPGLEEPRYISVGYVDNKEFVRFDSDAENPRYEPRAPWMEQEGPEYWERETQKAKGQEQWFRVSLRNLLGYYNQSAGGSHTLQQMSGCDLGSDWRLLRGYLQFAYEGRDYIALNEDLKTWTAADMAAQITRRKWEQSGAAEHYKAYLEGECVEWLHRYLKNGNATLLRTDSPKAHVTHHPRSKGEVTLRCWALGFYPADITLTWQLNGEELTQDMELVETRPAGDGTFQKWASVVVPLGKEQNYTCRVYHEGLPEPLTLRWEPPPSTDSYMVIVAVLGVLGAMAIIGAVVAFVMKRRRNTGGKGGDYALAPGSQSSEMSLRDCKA

KVPRNQDWL [hgp100_25–33]
increase in ability to trigger interferon γ release by T cells [1]: 3 log | affinity for H-2D^b (H-2D^b; compared with mgp100_25–33, Fig. 6): dramatically increased affinity | increase in ability to stabilize “empty” D^b on RMA-S cells (H-2D^b; human versus mouse epitope): 2 log
